This note sets out measurements from ChEMBL document CHEMBL3877241 (J Med Chem, 2016).

In test [1] the target is T1, Tyrosine-protein kinase JAK2 (Homo sapiens, UniProt O60674). The test is described as follows: Inhibition of JAK2 (unknown origin).
Test [2] can be described thus: Antiproliferative activity against human HCT116 cells after 72 hrs by MTT assay. The settings on record: HCT-116, 72 h. The class given is functional, cell-based. An outline of the steps: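 MTT viability after 72 h exposure. Cells seeded at 2500/well and left 24 h before compound addition; DMSO at 0.5% v/v final. MTT added in FBS-free medium for 3 h at 37 °C, formazan dissolved in DMSO, absorbance read at 570 nm. IC50 from a sigmoidal fit of % viability vs log concentration; triplicates on separate occasions using two different stock solutions.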
(Tetrazolium dyes change colour on reduction, which living cells bring about.)

In test [3] the target is T2, Protein deacetylase HDAC6 (Homo sapiens, UniProt Q9UBN7).
T2 sequence (Q9UBN7 whole entry): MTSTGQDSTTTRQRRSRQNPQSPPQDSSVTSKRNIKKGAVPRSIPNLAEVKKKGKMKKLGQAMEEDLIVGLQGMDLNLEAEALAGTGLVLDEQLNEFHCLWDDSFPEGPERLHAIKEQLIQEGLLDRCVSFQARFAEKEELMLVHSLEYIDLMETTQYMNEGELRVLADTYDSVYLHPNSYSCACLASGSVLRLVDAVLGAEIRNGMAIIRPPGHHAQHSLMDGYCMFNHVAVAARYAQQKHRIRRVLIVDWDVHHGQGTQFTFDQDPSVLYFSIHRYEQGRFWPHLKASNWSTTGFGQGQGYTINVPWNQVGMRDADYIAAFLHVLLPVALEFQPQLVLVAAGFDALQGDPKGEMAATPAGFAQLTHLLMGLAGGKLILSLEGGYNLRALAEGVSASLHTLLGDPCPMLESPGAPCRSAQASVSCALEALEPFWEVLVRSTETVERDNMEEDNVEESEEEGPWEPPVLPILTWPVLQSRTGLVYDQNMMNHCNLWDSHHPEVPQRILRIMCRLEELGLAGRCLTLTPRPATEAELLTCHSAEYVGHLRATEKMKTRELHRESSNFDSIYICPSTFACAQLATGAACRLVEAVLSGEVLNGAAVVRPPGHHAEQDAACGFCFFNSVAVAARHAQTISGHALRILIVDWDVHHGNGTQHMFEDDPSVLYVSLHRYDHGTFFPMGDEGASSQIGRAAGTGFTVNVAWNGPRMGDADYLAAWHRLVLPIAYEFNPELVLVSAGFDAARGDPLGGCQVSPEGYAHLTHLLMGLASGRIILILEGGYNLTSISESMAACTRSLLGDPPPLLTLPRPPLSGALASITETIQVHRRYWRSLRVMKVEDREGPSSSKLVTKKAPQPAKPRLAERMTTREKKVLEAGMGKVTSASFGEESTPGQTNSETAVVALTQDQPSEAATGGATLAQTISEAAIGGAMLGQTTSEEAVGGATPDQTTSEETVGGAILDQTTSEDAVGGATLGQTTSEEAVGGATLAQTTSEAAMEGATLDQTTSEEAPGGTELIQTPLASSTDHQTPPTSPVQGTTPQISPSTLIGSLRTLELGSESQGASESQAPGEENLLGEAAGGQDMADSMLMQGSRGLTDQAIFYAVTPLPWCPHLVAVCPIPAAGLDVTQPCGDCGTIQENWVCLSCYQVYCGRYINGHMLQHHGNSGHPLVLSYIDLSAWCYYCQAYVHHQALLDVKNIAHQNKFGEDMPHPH
The test is described as follows: Inhibition of full length human recombinant N-terminal GST-tagged HDAC6 (1 to 1215 residues) expressed in sf9 cells preincubated with enzyme followed by fluorogenic Arg-His-Lys-Lys(Ac)-AMC substrate addition measured after 2 hrs by fluorescence assay.

A short description of test [4]: Antiproliferative activity against human MDA-MB-231 cells after 72 hrs by MTT assay. The class given is functional, cell-based. The settings on record: MDA-MB-231, 72 h.
The target in test [5] is T1, Tyrosine-protein kinase JAK2. Put plainly: Inhibition of JAK2 (unknown origin) preincubated for 20 mins followed by [33P]ATP addition measured after 120 mins by Hotspot assay.
Test [6] can be described thus: Antiproliferative activity against human PC3 cells after 72 hrs by MTT assay. The settings on record: PC-3, 72 h. The test is classed as functional, cell-based.
Test [7] in a line: Antiproliferative activity against human HL60 cells. The class given is functional, cell-based. The settings on record: HL-60.
A short description of another test: cells. The test is classed as functional, cell-based. To be noted: Homo sapiens, HEL 92.1.7, 36 h.
A short description of test [8]: Antiproliferative activity against human MCF7 cells after 72 hrs by MTT assay. The test is classed as functional, cell-based. The settings on record: MCF7, 72 h.
Test [9] in a line: Antiproliferative activity against human Jurkat cells. The test is classed as functional, cell-based.
A further test concerns the target Histone deacetylase 1 (Homo sapiens, UniProt Q13547). Put plainly: Inhibition of full length human recombinant C-terminal FLAG/His-tagged HDAC1 (1 to 482 residues) expressed in sf21 cells preincubated with enzyme followed by fluorogenic Arg-His-Lys-Lys(Ac)-AMC substrate addition measured after 2 hrs by fluorescence assay.
Test [10] in a line: Antiproliferative activity against human OPM2 cells after 48 hrs by CellTiter-Glo assay. The test is classed as functional, cell-based. To be noted: OPM-2, 48 h. An outline of the steps: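 OPM2 grown in RPMI 1640 with 10% FBS and penicillin/streptomycin at 37 °C, 5% CO2. Treated at 25,000 cells/well in triplicate for 48 h. Viability read by CellTiter-Glo luminescence. IC50 taken from a sigmoidal fit of % viability vs log concentration.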

Where only a bound is given, the exact number is not on record here.

Sequence of Histone deacetylase 1 (Q13547 whole entry, the tested form may be a part): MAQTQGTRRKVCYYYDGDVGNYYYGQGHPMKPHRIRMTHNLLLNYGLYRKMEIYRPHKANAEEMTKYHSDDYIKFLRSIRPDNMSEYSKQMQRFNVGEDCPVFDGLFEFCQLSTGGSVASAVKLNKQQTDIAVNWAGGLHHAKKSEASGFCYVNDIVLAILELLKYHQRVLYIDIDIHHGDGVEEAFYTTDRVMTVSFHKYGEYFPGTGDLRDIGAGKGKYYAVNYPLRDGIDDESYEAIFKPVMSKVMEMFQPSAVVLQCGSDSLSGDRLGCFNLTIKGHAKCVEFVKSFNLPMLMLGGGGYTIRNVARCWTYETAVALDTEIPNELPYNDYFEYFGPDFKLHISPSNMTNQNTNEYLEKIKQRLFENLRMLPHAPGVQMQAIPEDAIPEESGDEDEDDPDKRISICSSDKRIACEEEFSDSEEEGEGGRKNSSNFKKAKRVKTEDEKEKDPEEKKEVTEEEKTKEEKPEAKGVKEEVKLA
T1 sequence (O60674 whole entry): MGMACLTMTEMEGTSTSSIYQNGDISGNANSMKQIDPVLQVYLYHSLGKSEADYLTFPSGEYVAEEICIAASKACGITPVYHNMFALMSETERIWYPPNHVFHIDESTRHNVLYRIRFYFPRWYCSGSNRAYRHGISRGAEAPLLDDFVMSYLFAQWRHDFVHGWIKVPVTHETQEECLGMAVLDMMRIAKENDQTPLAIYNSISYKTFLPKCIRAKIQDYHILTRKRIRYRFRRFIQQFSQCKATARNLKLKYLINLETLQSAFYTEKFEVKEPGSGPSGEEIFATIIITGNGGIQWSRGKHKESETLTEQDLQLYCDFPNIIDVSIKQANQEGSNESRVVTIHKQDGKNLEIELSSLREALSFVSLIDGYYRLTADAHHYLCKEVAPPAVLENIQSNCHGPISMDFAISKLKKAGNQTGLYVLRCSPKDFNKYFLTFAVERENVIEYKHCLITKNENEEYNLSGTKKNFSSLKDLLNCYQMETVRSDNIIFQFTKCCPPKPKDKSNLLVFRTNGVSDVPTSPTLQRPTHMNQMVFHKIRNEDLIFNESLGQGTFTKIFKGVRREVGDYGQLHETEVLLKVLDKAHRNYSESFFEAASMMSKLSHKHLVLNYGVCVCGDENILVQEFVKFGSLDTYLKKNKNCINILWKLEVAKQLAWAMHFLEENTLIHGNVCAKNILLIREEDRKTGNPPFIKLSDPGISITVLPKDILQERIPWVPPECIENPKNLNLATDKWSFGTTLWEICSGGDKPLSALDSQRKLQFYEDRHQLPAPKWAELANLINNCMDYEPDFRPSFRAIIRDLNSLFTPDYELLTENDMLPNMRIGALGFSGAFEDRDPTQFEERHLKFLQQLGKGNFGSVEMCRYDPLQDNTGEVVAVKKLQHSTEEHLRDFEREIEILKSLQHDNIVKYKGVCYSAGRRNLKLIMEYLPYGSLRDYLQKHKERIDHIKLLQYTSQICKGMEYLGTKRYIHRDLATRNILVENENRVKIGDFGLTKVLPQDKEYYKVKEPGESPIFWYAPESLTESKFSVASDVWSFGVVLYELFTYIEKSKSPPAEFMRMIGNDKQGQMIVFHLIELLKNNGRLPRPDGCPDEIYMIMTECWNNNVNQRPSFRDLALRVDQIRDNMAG

For `O=C(O)c1cccc(NCCOc2ccc3cc2COC/C=C/COCc2cccc(c2)-c2ccnc(n2)N3)c1`, the half-inhibitory concentration (IC50) in test [1] was less than 0.039 µM; in [2], 59.2 µM; in test [3], 53 µM; in test [4], 21.4 µM.

For `O=C(O)CCCCOc1ccc2cc1COC/C=C/COCc1cccc(c1)-c1ccnc(n1)N2`, the values for the IC50 in [1], in test [2] and in [4] were less than 0.039 µM, 36 µM and 25.9 µM, respectively.

As for `O=C(NO)c1ccc(OCCOc2ccc3cc2COC/C=C/COCc2cccc(c2)-c2ccnc(n2)N3)cc1`, the IC50 in test [5] was found to be 0.00127 µM; in test [6], 1.6 µM; in test [3], 0.066 µM.

As to `CN1CCc2c(c3ccccc3n2Cc2ccc(C(=O)NO)cc2)C1` [TUBASTATIN A], the IC50 was greater than 4 µM in [7]; greater than 2 µM in the test “cells”; 2 µM in [2]; 8.6 µM in test [6]; 3.7 µM in test [8]; 10.4 µM in test [4]. The compound also showed an IC50 in test [9] greater than 4 µM.

In the case of `O=C(CCCCOc1ccc2cc1COC/C=C/COCc1cccc(c1)-c1ccnc(n1)N2)NO`, the concentration for half-maximal inhibition (IC50) came to 0.00245 µM in test [5]; 1.41 µM in test [2]; 10.1 µM in [6]; 0.107 µM in test [3]; 3.09 µM at Histone deacetylase 1; 7.87 µM in test [8]. The compound further registered an IC50 in test [4] of 12.7 µM.

For `O=C(CCCCCOc1ccc2cc1COC/C=C/COCc1cccc(c1)-c1ccnc(n1)N2)NO`, the 50% inhibitory concentration (IC50) is greater than 4 µM in test [7]; 0.0043 µM in test [5]; greater than 2 µM in “cells”; 2.56 µM in test [2]; 8.11 µM in test [6]; 0.028 µM in test [3]. Also, the IC50 at Histone deacetylase 1 turned out to be 4.07 µM; in [8] it was 4.81 µM; in test [4], 8.07 µM; in test [9], 2.9 µM.

Consider `O=C(O)C1CCN(CCOc2ccc3cc2COC/C=C/COCc2cccc(c2)-c2ccnc(n2)N3)CC1`, for which the half-maximal inhibitory concentration (IC50) in test [1] was less than 0.039 µM; in test [2], 8.2 µM; in test [3], greater than 100 µM; in [4], 10.7 µM.

Regarding `O=C(CCCCCCC(=O)Nc1ccccc1)NO` [VORINOSTAT], the IC50 in test [7] amounted to 2.28 µM; in test [10], 2.91 µM; in test [2], 1.85 µM.

Consider `O=C(O)CCCCCOc1ccc2cc1COC/C=C/COCc1cccc(c1)-c1ccnc(n1)N2`, for which the IC50 was less than 0.039 µM in [1], 41 µM in [2], 45 µM in [3] and 19.9 µM in test [4].

As to `O=C(CCCOc1ccc2cc1COC/C=C/COCc1cccc(c1)-c1ccnc(n1)N2)NO`, the IC50 in test [2] is 3.64 µM; in test [6], 4.61 µM; in [3], 0.51 µM; on Histone deacetylase 1, 2.4 µM; in test [8], 2.78 µM; in [4], 5.91 µM.

As for `O=C(O)CCCOc1ccc2cc1COC/C=C/COCc1cccc(c1)-c1ccnc(n1)N2`, the IC50 in [5] came to 0.047 µM; in [2], 124 µM; in [4], 53.5 µM.

Consider `O=C(O)c1ccc(NCCOc2ccc3cc2COC/C=C/COCc2cccc(c2)-c2ccnc(n2)N3)cc1`, for which the half-inhibitory concentration (IC50) was less than 0.039 µM in test [5], 64 µM in test [3] and 46 µM in [4].

Regarding `O=C(CCCCCCC(=O)Nc1ccc(NCCOc2ccc3cc2COC/C=C/COCc2cccc(c2)-c2ccnc(n2)N3)cc1)NO`, the concentration for half-maximal inhibition (IC50) in test [7] was greater than 4 µM; in test [5], 0.03 µM; in the test “cells”, greater than 2 µM; in test [6] it was greater than 100 µM; in test [3] it was 0.0023 µM; in test [4], 3.43 µM. The compound further came in with a half-inhibitory concentration (IC50) in [9] greater than 4 µM.

`O=C(O)c1ccc(OCCOc2ccc3cc2COC/C=C/COCc2cccc(c2)-c2ccnc(n2)N3)cc1`: the IC50 in test [1] was less than 0.039 µM; in [2], 29.7 µM; in [3] it was greater than 100 µM; in [4], 54.2 µM.

As for `O=C(NO)c1ccc(NCCOc2ccc3cc2COC/C=C/COCc2cccc(c2)-c2ccnc(n2)N3)cc1`, the IC50 in test [5] stood at 0.00171 µM; in [2], 3.2 µM; in [6] it was 4.58 µM; in [3] it was 0.395 µM; in test [8], 3.84 µM; in test [4], 8.69 µM.

Take `O=C(O)CCCCCCC(=O)Nc1ccc(NCCOc2ccc3cc2COC/C=C/COCc2cccc(c2)-c2ccnc(n2)N3)cc1`: the figures for the half-maximal inhibitory concentration (IC50) in test [5], in [2] and in [3] were 0.00231 µM, 2.7 µM and 2.6 µM, respectively.

As to `O=C(O)CCCCCCOc1ccc2cc1COC/C=C/COCc1cccc(c1)-c1ccnc(n1)N2`, the IC50 amounted to 0.00257 µM in test [5]; 6.06 µM in test [2]; 8.76 µM in test [6]; 2.8 µM in test [3]; 20 µM in test [8]; 12 µM in [4].

As for `O=C(NO)C1CCN(CCOc2ccc3cc2COC/C=C/COCc2cccc(c2)-c2ccnc(n2)N3)CC1`, the IC50 in test [5] stood at 0.00097 µM; in [2], 1.2 µM; in test [6] it was 2.79 µM; in [3] it was 0.899 µM; in test [8], 1.68 µM; in [4], 3.41 µM.

As to `O=C(O)CCCCCCCOc1ccc2cc1COC/C=C/COCc1cccc(c1)-c1ccnc(n1)N2`, the half-maximal inhibitory concentration (IC50) was less than 0.039 µM in [1]; 8.04 µM in test [2]; 22.8 µM in test [6]; 10 µM in test [3]; 27.7 µM in test [8]; 17.1 µM in [4].

As to `O=C(CCCCCC(=O)Nc1ccc(NCCOc2ccc3cc2COC/C=C/COCc2cccc(c2)-c2ccnc(n2)N3)cc1)NO`, the IC50 in test [7] was greater than 4 µM; in test [5], 0.0069 µM; in “cells” it was greater than 2 µM; in [6], greater than 100 µM; in test [3], 0.0025 µM; in [9], greater than 4 µM.

Turning to `O=C(NO)c1cccc(NCCOc2ccc3cc2COC/C=C/COCc2cccc(c2)-c2ccnc(n2)N3)c1`, the IC50 in [5] is 0.009 µM; in test [2] it was 2.01 µM; in [6] it was greater than 100 µM; in [3], 2.9 µM; in test [4] it was greater than 50 µM.

Broadly, the IC50 is the concentration needed to halve the response being measured.
